# Assay results gathered from unrelated publications.
# MCU: Calcium uniporter protein, mitochondrial (MCU, Homo sapiens, UniProt Q8NE86)
# DRD2: D(2) dopamine receptor (DRD2, Homo sapiens, UniProt P14416)
Compound,target,test,conditions,IC50
CN[C@@H]1C[C@H]2O[C@@](C)([C@@H]1OC)n1c3ccccc3c3c4c(c5c6ccccc6n2c5c31)C(=O)NC4,"Serine/threonine-protein kinase LMTK3 (LMTK3, Homo sapiens, UniProt Q96Q04)","enzyme activity, inhibitor, TR-FRET",,0.0045 nM
C1CNCN2CNCCNCN(CN1)CNCCNC2.[Co+3],MCU,"transporter uptake, inhibitor",,131 nM
COc1ccc(C(=O)O)cc1S(=O)(=O)Nc1ccc(C(F)(F)F)cc1N1CCCCC1,"Endoplasmic reticulum aminopeptidase 2 (ERAP2, Homo sapiens, UniProt Q6P179, K392N)","enzyme activity, inhibitor",,44000 nM
COc1ccc2[nH]cc(CN3CCC(O)(c4ccc(SC)cc4)CC3)c2c1,DRD2,ion current,,250 nM
N.N.N.N.N.N.N.N.O=C(O)c1ccccc1.O=C(O)c1ccccc1.[N-3].[Ru+4].[Ru+4],MCU,"transporter uptake, inhibitor",,13.9 nM
Cc1ccc(-c2ncn(-c3ccc(Nc4nccc(-c5cccc(N6CCOCC6)c5)n4)cc3)n2)cn1,"Mitogen-activated protein kinase 8 (MAPK8, Homo sapiens, UniProt P45983)","enzyme activity, inhibitor",,67 nM
NCCN.NCCN.NCCN.[Co+3],MCU,"transporter uptake, inhibitor",,76 nM
COc1cc(Nc2ncc(F)c(Nc3ccc4c(n3)NC(=O)C(C)(C)O4)n2)cc(OC)c1OC,"Adenosine receptor A3 (ADORA3, Homo sapiens, UniProt P0DMS8)","cell-free assay, inhibitor",,20 nM
O=S(=O)([O-])[O-].[Cu+2],"Delta-aminolevulinic acid dehydratase (Homo sapiens, UniProt P13716, C162A/K59N)","enzyme activity, inhibitor, absorbance",pH 8,2200 nM
C[C@H](N)Cn1ncc2ccc3c(c21)CCCO3,DRD2,"ligand displacement, radioligand",,> 100000 nM
N#CC(C#N)=Cc1cc(C(=O)CCl)c[nH]1,"Epidermal growth factor receptor (EGFR, Homo sapiens, UniProt P00533)","enzyme activity, inhibitor, mobility shift",,13000 nM
CC(C)C[C@H](NC(=O)[C@H](Cc1ccccc1)NC(=O)[C@H](Cc1ccc(O)cc1)NC(=O)CNC(=O)[C@H](CCCCN)NC(=O)[C@H](CO)NC(=O)[C@H](CCC(N)=O)NC(=O)CNC(=O)[C@@H](NC(=O)[C@H](CO)NC(=O)[C@@H]1CCCN1C(=O)[C@H](CO)NC(=O)[C@H](CCC(N)=O)NC(=O)[C@H](Cc1ccc(O)cc1)NC(=O)[C@H](CCC(=O)O)NC(=O)[C@H](C)NC(=O)[C@H](CCCCN)NC(=O)[C@@H](N)Cc1ccccc1)C(C)C)C(=O)N[C@@H](Cc1ccccc1)C(=O)N[C@@H](CCCNC(=N)N)C(=O)N1CCC[C@H]1C(=O)N[C@@H](CCCNC(=N)N)C(=O)N[C@@H](CC(N)=O)C(N)=O,"Neuromedin-U receptor 2 (Mus musculus, UniProt Q8BZ39)","ligand displacement, radioligand",,0.0302 nM
